T cruzi growth-1 = blocks T. cruzi growth in NIH3T3 culture. T. cruzi beta-gal in NIH3T3, GalScreen luminescence, 90 h. inhibition, % at 8.34 µM. 77,000 tested, 5.9% active. AID 624255;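 active means mean inhibition above about 93%, with at least 55% of replicates each passing it, limit read from the data, passing the limit was not always enough; inconclusive means only one of those two conditions holds; inactive means neither condition holds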
IDH1 R132H inh = inhibitors of human IDH1 R132H; IDH1 R132H reductase, diaphorase/resazurin fluorescence, 60 min; 70,000 tested, 0.18% active; inhibition, % at 10 µM; in the data active means inhibition above about 34%; inconclusive means no clear call, values can overlap the other calls; inactive means below about 11%
Pf Dd2 inh = blocks growth of Plasmodium falciparum Dd2 parasites; P. falciparum Dd2 growth, SYBR Green, 72 h; stronger effect = lower value; activity change, % at 10 µM; 94,000 tested, 2.3% active; AID 1159554; in the data active means activity change below about -80%; inconclusive means no clear call, values can overlap the other calls
KDM4C inh = blocks human GASC-1 (KDM4C) demethylase activity. AID 720574. 96,000 tested, 0.15% active. Q9H3R0. GST-KDM4C 2-372, H3K9me3 peptide, LANCE TR-FRET. inhibition, % at 12.5 µM;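 active means mean replicate inhibition above about 25%, with at least 55% of replicates also reaching it, limit read from the data, passing the limit was not always enough; inconclusive means only one of those two conditions met; inactive means neither condition met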
Target sequence (Q9H3R0 2-372 limits assumed): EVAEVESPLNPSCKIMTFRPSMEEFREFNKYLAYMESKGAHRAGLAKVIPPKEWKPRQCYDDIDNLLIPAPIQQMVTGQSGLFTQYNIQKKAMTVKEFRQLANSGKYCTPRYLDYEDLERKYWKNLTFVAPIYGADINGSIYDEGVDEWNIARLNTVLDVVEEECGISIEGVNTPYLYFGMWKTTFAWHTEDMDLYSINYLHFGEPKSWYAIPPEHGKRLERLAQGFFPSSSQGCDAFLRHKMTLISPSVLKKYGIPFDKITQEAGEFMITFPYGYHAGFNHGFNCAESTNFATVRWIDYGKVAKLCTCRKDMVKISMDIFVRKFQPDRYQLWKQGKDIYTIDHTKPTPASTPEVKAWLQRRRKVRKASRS
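Assay system: GST-GASC-1 enzyme fragment 2-372 | Amount: 10 nM enzyme | Medium: HEPES buffer, pH 7.5, plus ascorbate | Reagent: H3K9me3 peptide substrate, Fe(II), 2-oxoglutarate | Doses: Single-point compound screen | Incubation: 30 min demethylation and 1 h detection at room temperature | Measured by: LANCE TR-FRET, excitation 340 nm, emissions 618 and 671 nm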
T cruzi growth-2 = inhibitors of T. cruzi proliferation. shares compounds with T cruzi growth-1. T. cruzi beta-gal in NIH3T3, GalScreen luminescence, 90 h. inhibition, % at 8.35 µM. 5,600 tested, 72% active. AID 651739;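 active means mean replicate inhibition above about 95% and at least 55% of replicates individually reaching it, limit read from the data; inconclusive means only one of the two criteria is met; inactive means neither criterion is met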
T cruzi growth-3 = blocks T. cruzi growth in NIH3T3 host cells; shares compounds with T cruzi growth-1; inhibition, % at 2.09 µM; T. cruzi beta-gal in NIH3T3, GalScreen luminescence, 90 h; 5,600 tested, 21% active;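 active means mean inhibition above about 95%, with at least 55% of replicates also reaching it, limit read from the data; inconclusive means meets just one of the two conditions; inactive means meets neither condition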
3T3 cytotox = cytotoxicity in mouse NIH/3T3 fibroblasts; shares compounds with T cruzi growth-1; NIH/3T3 viability, CellTiter-Glo ATP luminescence, 90 h; cytotoxicity (signal decrease), % at 8.35 µM; 5,600 tested, 14% active;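 active means mean signal decrease across replicates above about 35% based on untreated-well scatter, with enough replicates individually passing, limit read from the data; inconclusive means no rule stated though some were filed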
3T3 cytotox 2 = cytotoxicity in mouse NIH/3T3 fibroblasts. shares compounds with T cruzi growth-1. 5,600 tested, 56% active. inhibition, % at 24.9 µM. NIH/3T3 viability, CellTiter-Glo ATP luminescence, 90 h;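 active means mean loss of cell viability signal at or above a set limit, and enough replicates individually reaching it; inconclusive means meets only the mean limit or only the replicate share; inactive means meets neither condition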
A number is an active result; - = inactive; ? = inconclusive; . = not tested or not shown. Most compounds without a hit are left out; they make up all but 5.8% or so of the library.

SMILES	T cruzi growth-1	IDH1 R132H inh	Pf Dd2 inh	KDM4C inh	T cruzi growth-2	T cruzi growth-3	3T3 cytotox	3T3 cytotox 2
C[C@H](NC(=O)C[C@H]1C[C@H]2c3cc(NC(=O)CN(C)C)ccc3O[C@H]2[C@H](CO)O1)c1ccccc1	-	-	-	-	.	.	.	.
C[C@H]1CN([C@@H](C)CO)C(=O)c2cccc(NS(C)(=O)=O)c2O[C@@H]1CN(C)C(=O)NC1CCCCC1	.	-	-	-	.	.	.	.
Cc1ccc(S(=O)(=O)Nc2ccc3c(c2)C(=O)N([C@@H](C)CO)C[C@H](C)[C@H](CN(C)C(=O)Nc2cccc4ccccc24)OCCCC[C@H](C)O3)cc1	105	.	?	-	106	-	-	-
CCC(=O)Nc1ccc2c(c1)OC[C@H](C)N(C(=O)Cc1ccccn1)C[C@@H](C)[C@H](OC)CN(C)C2=O	-	-	-	-	.	.	.	.
C[C@@H]1CN([C@H](C)CO)C(=O)c2cc(NS(=O)(=O)c3ccc(Cl)cc3)ccc2O[C@@H](C)CCCCO[C@@H]1CN(C)S(=O)(=O)c1ccc(F)cc1	105.5	.	-	-	104.4	108.7	-	-
C[C@H](CO)N1C[C@H](C)[C@@H](CN(C)C(=O)Cc2ccccc2)Oc2cc(C#Cc3ccccc3F)ccc2S1(=O)=O	124	-	?	-	-	-	-	-
O=C(Nc1nccs1)[C@H]1[C@H](CO)[C@H]2Cn3c(ccc(-c4cccnc4)c3=O)[C@H]2N1CC1CCCC1	?	.	-	-	-	-	-	54
Cc1ccccc1-c1ccc([C@H]2[C@H](CO)N3CCCCN(C(=O)Nc4ccc(F)cc4)C[C@@H]23)cc1	109.1	.	-	-	96.0	-	41.7	105.9
Cc1cccc(-c2ccc([C@H]3[C@H]4CN(C(=O)c5cccnc5)CCCCN4[C@H]3CO)cc2)c1	109	.	-	-	?	-	-	26
CNC[C@H]1Oc2cc(C#CCC3CCCC3)ccc2S(=O)(=O)N([C@H](C)CO)C[C@@H]1C	?	-	-	-	99	-	-	106
C[C@H]1CN([C@@H](C)CO)C(=O)c2cccc(NC(=O)Nc3ccccc3)c2O[C@@H]1CN(C)C(=O)Nc1ccc2c(c1)OCO2	-	.	-	.	.	.	.	.
C[C@@H]1CCCCO[C@H](CN(C)S(=O)(=O)c2cccs2)[C@@H](C)CN([C@@H](C)CO)C(=O)c2cc(NC(=O)Nc3ccccc3)ccc2O1	?	-	.	-	107	-	-	-
CN1c2ccc(C#Cc3cccnc3)cc2[C@H]2[C@H](CCN2S(=O)(=O)c2ccc(F)cc2)[C@@H]1CO	103	.	-	-	98	-	-	31
C[C@H](CO)N1C[C@H](C)[C@@H](CN(C)Cc2ccc(Oc3ccccc3)cc2)Oc2ncc(-c3ccncc3)cc2C1=O	109	-	-	-	111	-	-	105
C[C@H]1CN([C@@H](C)CO)S(=O)(=O)c2ccc(-c3ccccc3)cc2O[C@H]1CN(C)S(=O)(=O)c1ccccc1F	119.0	-	-	-	103.4	102.8	-	45.6
CN(CC(=O)Nc1cccc2ccccc12)S(=O)(=O)c1ccc(F)cc1	.	-	.	.	.	.	.	.
CCC(=O)N1CCCCN2[C@@H](CO)[C@H](c3ccc(-c4cccc(C(=O)N(C)C)c4)cc3)[C@@H]2C1	100	.	-	-	96	-	-	-
C[C@@H]1CN([C@H](C)CO)S(=O)(=O)c2ccc(C#CCC3CCCC3)cc2O[C@@H]1CN(C)C(=O)CC1CC1	112	-	-	-	96	-	-	105
Cc1ccc(S(=O)(=O)Nc2ccc3c(c2)C(=O)N([C@H](C)CO)C[C@H](C)[C@@H](CN(C)C(=O)Cc2ccccc2)OCCCC[C@H](C)O3)cc1	-	.	-	-	.	.	.	.
C[C@H](CO)N1C[C@H](C)[C@H](CN(C)S(=O)(=O)c2ccccc2F)Oc2cc(-c3ccccc3)ccc2S1(=O)=O	120.2	-	-	-	100.4	-	?	45.1
CCC(=O)N1CCCCN2[C@@H](CO)[C@@H](c3ccc(-c4cccc(C#N)c4)cc3)[C@@H]2C1	112.1	.	-	-	-	-	-	-
CN(C)C(=O)c1ccc(-c2ccc3c(c2)[C@@H]2[C@@H](CCN2C(=O)C2CCOCC2)[C@@H](CO)N3C)cc1	101.6	.	-	-	106.9	-	-	-
CO[C@H]1CN(C)C(=O)c2cc(NC(=O)c3cccc(F)c3)ccc2OC[C@@H](C)N(CC2CC2)C[C@H]1C	-	-	-	-	.	.	.	.
C[C@H](CO)N1C[C@H](C)[C@H](CN(C)Cc2ccc(C(F)(F)F)cc2)OCCCC[C@H](C)Oc2ccc(NC(=O)C3CCCCC3)cc2C1=O	99	-	-	-	?	111	-	55
C[C@H](CO)N1C[C@H](C)[C@@H](CN(C)C(=O)Nc2ccc(C(F)(F)F)cc2)Oc2cc(-c3ccncc3)ccc2S1(=O)=O	103	-	-	-	110	-	-	48
SMILES	T cruzi growth-1	IDH1 R132H inh	Pf Dd2 inh	KDM4C inh	T cruzi growth-2	T cruzi growth-3	3T3 cytotox	3T3 cytotox 2
CCC(=O)N1CCCCN2[C@@H](CO)[C@H](c3ccc(-c4ccc(F)cc4)cc3)[C@@H]2C1	100.5	.	-	-	-	-	-	60.6
C[C@H](CO)N1C[C@H](C)[C@H](CN(C)C(=O)Nc2ccc(C(F)(F)F)cc2)Oc2ccc(NC(=O)C3CCCCC3)cc2C1=O	?	-	-	-	100	-	44	52
C[C@H](CO)N1C[C@H](C)[C@H](CN(C)C(=O)Nc2ccccc2F)Oc2ncc(/C=C/c3ccccc3)cc2C1=O	-	-	-	-	.	.	.	.
N#C[C@H]1[C@H](c2ccc(C#Cc3cccc(F)c3)cc2)[C@H](CO)N1C(=O)C1CCCC1	104.7	.	-	-	102.2	-	-	95.3
COCC#Cc1ccc([C@H]2[C@@H](CO)N3CCCCN(Cc4cccnc4)C[C@@H]23)cc1	101	.	-	-	-	-	-	-
COC(=O)c1cc(NC2c3ccccc3C(=O)N2c2ccccn2)cc(C(=O)OC)c1 (stereo unspecified)	.	-	.	.	.	.	.	.
Cc1ccc(S(=O)(=O)Nc2ccc3c(c2)C(=O)N([C@H](C)CO)C[C@H](C)[C@H](CN(C)C(=O)Nc2ccc(C(F)(F)F)cc2)OCCCC[C@@H](C)O3)cc1	103	-	-	-	104	-	40	48
COc1ccc(S(=O)(=O)N(C)C[C@@H]2Oc3ncc(/C=C/c4ccccc4)cc3C(=O)N([C@H](C)CO)C[C@H]2C)cc1	.	-	-	-	.	.	.	.
Cc1cccc(-c2ccc([C@@H]3[C@@H](CO)N4CCCCN(C(=O)c5cccnc5)C[C@@H]34)cc2)c1	100	.	-	-	-	-	-	-
C[C@H](CO)N1C[C@H](C)[C@@H](CN(C)C(=O)c2cccc(F)c2)Oc2cc(C#CC3CCCC3)ccc2S1(=O)=O	121.9	-	-	-	101.6	112.5	-	105.1
Cc1ccc(S(=O)(=O)N(C)C[C@H]2Oc3c(NC(=O)Nc4ccccc4)cccc3C(=O)N([C@H](C)CO)C[C@H]2C)cc1	101	-	-	-	?	-	-	48
C[C@H](CO)N1C[C@H](C)[C@H](CN(C)S(=O)(=O)c2ccc(Cl)cc2)Oc2ccc(NS(=O)(=O)c3ccc(F)cc3)cc2C1=O	?	-	-	-	98.3	-	40.4	?

Screening results deposited in PubChem by Broad Institute.
